Bioassay records (PubChem)
XBP1 UPR activ: adaptive UPR (XBP1) activation; CHO-XBP1 luciferase reporter, IRE1-XBP1 UPR activation, luminescence; percent of tunicamycin response, DMSO as zero; activation, % at 20 µM; hit rate 0.33% among 330,000; AID 463104;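 active = versus positive control, 20 µM dose yields 30% or more activation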;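 note: 100% = tunicamycin at 10 µg/mL and 0% = DMSO only wells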
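Signal: luciferase luminescence; Assay system: CHO-XBP1 luciferase reporter cells; Amount: one thousand reporter cells per well; Dosing: 20 µM single concentration, DMSO 1%; Benchmarks: high control tunicamycin 10 µg/mL final, low control DMSO vehicle only; Schedule: 6 h compound exposure at 37 °C, 5% CO2; Evaluation: percent activation relative to tunicamycin reference.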
CHOP inh: blocks CHOP induction under ER stress; CHO-K1 CHOP-promoter luciferase, tunicamycin-induced, 15-18 h; inhibition, % at 10 µM; hit rate 3.8% among 220,000;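 active = compounds that reduced the stress-induced luciferase reporter signal by more than about 70% of percent inhibition, limit read from the data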;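 note: 0% = tunicamycin plus vehicle and 100% = wells without tunicamycin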
Jurkat NFkB inh: inhibitors of the PMA/ionomycin-induced NF-kB reporter in Jurkat cells | inhibition, % at 4 µM | hit rate 0.53% among 330,000 | AID 435003 | PMA/ionomycin-induced NF-kB luciferase reporter, luminescence; in the data active = inhibition above about 50%
697 NFkB inh: inhibitors of the PMA/ionomycin-induced NF-kB reporter in 697 B cells | 697 B-cell NF-kB luciferase reporter, 16 h | inhibition, % at 4 µM | hit rate 0.33% among 330,000; in the data active = inhibition above about 35%
UPR CHOP act: apoptotic UPR (CHOP) activation; CHO-CHOP luciferase reporter, luminescence; percent of tunicamycin response over DMSO baseline; activation, % at 10 µM; hit rate 0.34% among 330,000; AID 449763;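 active = at 10 µM dose, activation of 40% or more, normalized to positive control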;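 note: 100% = tunicamycin at 10 µg/mL and 0% = DMSO alone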
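System: CHO-CHOP luciferase reporter cell line; amount: 500 cells/well; buffer or medium: F12 medium containing 10% fetal bovine serum; incubation: 6 h compound exposure at 37 °C after overnight seeding; measured by: luciferase luminescence after 10 min with Steady-Glo reagent; evaluation: % reporter activation, DMSO baseline versus tunicamycin full activation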
697 NFkB conf: lowers PMA/ionomycin-induced NF-kB signal in 697 B cells | shares compounds with 697 NFkB inh | 697 B-cell NF-kB luciferase, 16 h | inhibition, % at 4 µM | hit rate 35% among 2,000; in the data active = inhibition mostly above about 28%, no sharp cut-off; inactive = mostly below about 22%
CHOP UPR conf: confirmation of apoptotic unfolded protein response (CHOP) activators. AID 463112. CHO-CHOP cells, CHOP-luciferase reporter luminescence; percent of tunicamycin response, DMSO as zero. shares compounds with UPR CHOP act. hit rate 64% among 1,000. activation, % at 10 µM; in the data active = activation above about 33%;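 note: 0% = DMSO wells and 100% = tunicamycin 10 µg/mL wells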
UPR XBP1 confirm: adaptive UPR (XBP1) activation, confirmed; shares compounds with XBP1 UPR activ; CHO-XBP1 IRE1-XBP1 luciferase reporter, luminescence; activation, % at 20 µM; hit rate 63% among 1,000; AID 485299;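 active = reporter signal at least 30% of the positive control's activation in two or more of four replicate wells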;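 note: plate controls were DMSO negative control for no effect and tunicamycin 10 µg/mL positive control for full effect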
Numbers without * were called inactive; i = inactive; / = not tested or not shown. The entries come from a sample that favours hits as a whole.

SMILES | XBP1 UPR activ | CHOP inh | Jurkat NFkB inh | 697 NFkB inh | UPR CHOP act | CHOP UPR conf | others
Cc1ccc(NC(=O)Nc2ccc3c(c2)N(C)C(=O)CS3)nc1 | 6 | 13 | 10 | -78 | 4 | /
O=C(CSc1cccc[n+]1[O-])Nc1ccccc1C(F)(F)F | -1 | / | 9 | 11 | 1 | /
COc1ccc(N2C(=O)c3ccc(C(=O)OC(C)C)cc3C2=O)cc1 | -1 | 3 | 1 | 11 | 2 | /
COc1cc2c(cc1OC)C(Nc1ccccc1)=NC(C)(C)C2 | -1 | 34 | 2 | 10 | 5 | /
CC1C2NC(=O)N(Cc3ccccc3)C1(C)Oc1ccccc12 (configuration not stated) | -2 | -3 | -2 | 7 | -2 | /
COc1cc2cnc(-c3ccccc3)cc2cc1OC | 21 | / | -4 | 0 | 3 | /
C=CCN=c1scc(C)n1/N=C/c1ccc(O)c(O)c1 | 19 | -103 | -3 | -130 | 302* | 208*
Clc1ccc(-c2nc3n(n2)Cc2ccccc2-3)cc1 | -3 | 31 | -116 | -374 | -3 | / | 697 NFkB conf=-301
CSc1ccc(CNCC2CCCO2)cc1 (configuration not stated) | -1 | / | -2 | 16 | 0 | /
CCCN(CCC)C(=O)c1cc([N+](=O)[O-])cc2c1-c1ccc([N+](=O)[O-])cc1C2=C(C#N)C#N | -2 | -66 | -1 | 2 | 335* | 201*
O=C(N/N=C/c1ccc(Cl)c([N+](=O)[O-])c1)c1cc(-c2ccc3c4c(cccc24)CC3)n[nH]1 | 1 | 77* | 5 | 21 | 43* | 14
O=Nc1c(O)n(Cc2cccc(C(F)(F)F)c2)c2ccccc12 | -2 | 38 | 0 | -2 | 0 | /
Cc1cc(C)c(N2CCN(S(=O)(=O)N3CCCCCC3)CC2)c(C)c1 | -3 | 68 | 13 | -16 | 2 | /
Nc1c(C(=O)Nc2ccc(Cl)c(Cl)c2)sc2nc(-c3cccnc3)ccc12 | -2 | -5 | 16 | -9 | 0 | /
O=C(/C=C/c1ccc(O)c(O)c1)c1ccccc1O | 5 | -127 | -18 | -276 | 93* | 81* | 697 NFkB conf=-180
Cc1cc(C)n2ncc(S(=O)(=O)c3ccccc3)c2n1 | 1 | -12 | -7 | 16 | 3 | /
CSc1nnc(NC(=O)c2nc(S(=O)(=O)Cc3cccc(C)c3)ncc2Cl)s1 | -6 | / | -1 | -107 | 55* | 75*
Oc1[nH]c2ccc(Br)cc2c1N=NC(=S)N1CCOCC1 | 8 | -51 | 22 | -3 | 168* | 102*
Cc1cc(C(=O)CCl)c(C)n1-c1cccc([N+](=O)[O-])c1 | -3 | 104* | 4 | 40* | 174* | 31 | 697 NFkB conf=9
Cn1c2ccccc2c(=O)c2c(=O)n(-c3ccccc3)c(-c3ccc(C(C)(C)C)cc3)nc21 | 21 | -41 | -7 | -15 | 59* | -2
CCOC(=O)C1CCN(Cc2ccc(O)c3ncccc23)CC1 | 6 | / | 4 | -16 | 235* | 142*
O=[N+]([O-])c1ccc(Sc2ccccn2)nc1 | 1 | 19 | 2 | 9 | 3 | /
COc1cc(/C=N/NC(=O)c2sc3nc(C)cc(C)c3c2N)ccc1O | 46* | 59 | 7 | 43* | 1 | / | 697 NFkB conf=18;UPR XBP1 confirm=16
O=c1[nH]c2ccc(Br)cc2c(-c2ccccc2)c1CN1CCOCC1 | 1 | 27 | -2 | -11 | -2 | /
Cc1cccc(CS(=O)(=O)c2ncc(Cl)c(C(=O)Nc3nnc(C(C)C)s3)n2)c1 | -7 | / | 17 | -62 | 105* | 25
SMILES | XBP1 UPR activ | CHOP inh | Jurkat NFkB inh | 697 NFkB inh | UPR CHOP act | CHOP UPR conf | others
COc1ccc(CCNc2ccc(C(=O)O)cc2[N+](=O)[O-])cc1OC | 9 | 7 | 6 | -15 | 0 | /
CC(C)Cc1nc2oc3c(N4CCN(CCO)CC4)ncnc3c2c2c1CCCC2 | 6 | 57 | 3 | 6 | 44* | -1
O=[N+]([O-])c1ccccc1NC(=S)N/N=C/c1ccc(O)c(O)c1 | 37* | 22 | -144 | -324 | 21 | / | 697 NFkB conf=-180;UPR XBP1 confirm=23
NC(=O)c1ncn([C@@H]2O[C@H](CO)[C@@H](O)[C@H]2O)c1O | -9 | 5 | 11 | -4 | 0 | /
O=C(COC(=O)/C=C/c1ccccc1[N+](=O)[O-])Nc1ccc2[nH]c(=O)[nH]c2c1 | -2 | / | -17 | -21 | 0 | /
CC(C)Cn1c(S(=O)(=O)O)nc2ccccc21 | 1 | -9 | -3 | 35* | 1 | / | 697 NFkB conf=-23
O=c1c2c3nc4ccccc4nc3n(/N=C/c3ccco3)c2ncn1CCC1=CCCCC1 | 1 | / | 7 | 29 | 3 | /
O=c1[nH]c2cc3c(cc2cc1C(c1nnnn1Cc1ccccc1)N1CCN2CCCC2C1)OCCO3 (configuration not stated) | -4 | 0 | 1 | 3 | 2 | /
O=S(=O)(c1ccc(S(=O)(=O)N2CCCC3(CCCCC3)C2)cc1)N1CCCCC1 | 20 | 33 | -6 | 8 | 52* | 2
COC(=O)c1c(-c2ccccc2)csc1NC(=O)c1c(-c2ccccc2)noc1C | 2 | 47 | -44 | i | 1 | / | 697 NFkB conf=i
NC(=O)C1CCN(C2=C(Cl)C(=O)c3ccccc3C2=O)CC1 | 4 | -183 | 0 | 34 | 394* | -10
COC(=O)c1sc2nc(-c3ccco3)ccc2c1N | 1 | -31 | -20 | -16 | 2 | /
COc1cc(CN(C2CCCCC2C)S(=O)(=O)c2ccc(S(=O)(=O)NC3CC3)cc2)cc(OC)c1OC (configuration not stated) | -4 | -6 | -7 | 36* | 1 | / | 697 NFkB conf=-1
Cc1cccc(NC(=O)c2cc3n(n2)C(C(F)(F)F)CC(c2ccc4c(c2)OCO4)N3)c1 (configuration not stated) | -3 | 71* | 17 | 36* | 2 | / | 697 NFkB conf=3
O=C(NC1CCCC1)C(c1ccc(Cl)cc1)N(Cc1ccc(F)cc1)C(=O)CCl (configuration not stated) | 8 | 46 | 8 | 13 | 113* | 88*
CCc1cccc2c1Sc1ccccc1CC2N1CCNCC1 (configuration not stated) | 6 | / | 7 | -30 | 6 | /
O=C(N/N=C/C(Br)=C\c1ccccc1)c1n[nH]c2c1CCC2 | 35* | / | 39 | i | 5 | / | 697 NFkB conf=-472;UPR XBP1 confirm=36*
CC1=Nc2cc(C(=O)N3CCCC3)ccc2Sc2c(C)ccc(C)c21 | -4 | / | -2 | i | 3 | / | 697 NFkB conf=i
O=C(c1ccccc1)c1nn(-c2ccccc2)c(=O)cc1C(F)(F)F | -2 | 24 | 7 | -24 | 1 | /
